From ChEMBL document CHEMBL1139138, “Pyrrolidine-constrained phenethylamines: The design of potent, selective, and pharmacologically efficacious dipeptidyl peptidase IV (DPP4) inhibitors from a lead-like screening hit” (Bioorg Med Chem Lett, 2007) come the findings set out here.

In series [1] the target is T1, Prolyl endopeptidase (Homo sapiens, UniProt P48147).
T1 sequence (P48147 whole entry): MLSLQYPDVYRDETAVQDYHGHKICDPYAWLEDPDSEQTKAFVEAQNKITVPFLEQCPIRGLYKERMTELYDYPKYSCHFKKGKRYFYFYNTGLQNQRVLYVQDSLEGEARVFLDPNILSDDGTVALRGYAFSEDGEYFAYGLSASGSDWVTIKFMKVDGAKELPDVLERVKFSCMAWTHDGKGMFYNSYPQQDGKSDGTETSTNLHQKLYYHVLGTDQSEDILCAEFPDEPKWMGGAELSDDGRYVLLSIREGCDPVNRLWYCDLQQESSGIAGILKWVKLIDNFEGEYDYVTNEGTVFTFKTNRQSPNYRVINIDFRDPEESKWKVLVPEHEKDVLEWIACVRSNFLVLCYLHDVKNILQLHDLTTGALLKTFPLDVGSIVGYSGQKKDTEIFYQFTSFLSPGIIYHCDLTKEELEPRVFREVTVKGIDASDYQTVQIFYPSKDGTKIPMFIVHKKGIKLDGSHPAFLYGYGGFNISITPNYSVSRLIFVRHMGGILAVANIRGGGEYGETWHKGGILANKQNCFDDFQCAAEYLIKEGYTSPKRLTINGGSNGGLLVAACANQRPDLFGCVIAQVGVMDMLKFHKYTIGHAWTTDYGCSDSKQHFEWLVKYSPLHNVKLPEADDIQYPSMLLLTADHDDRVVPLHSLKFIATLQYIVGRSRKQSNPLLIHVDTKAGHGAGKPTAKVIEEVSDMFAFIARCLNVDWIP
The series can be described thus: Inhibition of human POP.

The nature of series [2]: Plasma clearance in Sprague-Dawley rat at 5 mg/kg, po. It is filed as ADME, organism-based. Set-up: dose 5 mg/kg, route oral. In a few lines:
(§1)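 Pharmacokinetics in rat dosed at 5 mg/kg and in dog and monkey dosed at 2.5 mg/kg. Cmax, t1/2 (terminal) and AUC were taken from oral dosing. F is oral bioavailability. Vss is volume of distribution at steady state.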

Series [3] concerns Rattus norvegicus. The series can be described thus: Volume of distribution at steady state in Sprague-Dawley rat at 5 mg/kg, po. Set-up: dose 5 mg/kg, route oral. The following applies: in vivo. It is filed as ADME, organism-based. The essentials: as §1
The target in series [4] is T2, Prolyl endopeptidase FAP (Homo sapiens, UniProt Q12884).
T2 sequence (Q12884 whole entry): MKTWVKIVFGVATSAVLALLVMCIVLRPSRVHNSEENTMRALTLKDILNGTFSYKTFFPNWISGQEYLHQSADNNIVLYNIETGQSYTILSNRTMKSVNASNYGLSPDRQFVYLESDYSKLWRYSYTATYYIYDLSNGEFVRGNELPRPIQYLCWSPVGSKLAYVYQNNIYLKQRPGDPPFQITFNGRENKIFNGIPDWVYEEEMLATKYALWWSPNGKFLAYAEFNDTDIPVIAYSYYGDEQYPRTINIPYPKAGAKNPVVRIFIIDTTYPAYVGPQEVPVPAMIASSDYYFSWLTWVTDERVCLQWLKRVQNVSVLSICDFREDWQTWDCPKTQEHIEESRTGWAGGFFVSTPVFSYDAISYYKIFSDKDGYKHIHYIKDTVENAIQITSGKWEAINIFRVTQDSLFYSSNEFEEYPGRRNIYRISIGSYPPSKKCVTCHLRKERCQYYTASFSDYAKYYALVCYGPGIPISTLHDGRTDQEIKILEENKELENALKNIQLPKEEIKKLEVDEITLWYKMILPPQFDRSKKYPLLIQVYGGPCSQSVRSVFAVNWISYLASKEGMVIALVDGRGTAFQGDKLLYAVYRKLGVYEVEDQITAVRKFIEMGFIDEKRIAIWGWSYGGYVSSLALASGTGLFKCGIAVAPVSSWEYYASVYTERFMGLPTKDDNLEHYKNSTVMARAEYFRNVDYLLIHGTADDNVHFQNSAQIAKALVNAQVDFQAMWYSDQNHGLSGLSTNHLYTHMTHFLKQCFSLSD
Briefly: Inhibition of human FAPalpha.

A short description of series [5]: Half life in human liver microsome. The following applies: liver microsomes. It is filed as ADME. The essentials:
(§2)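 Stability on incubation with rat or human liver microsomes, expressed as half-life.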

Series [6] in a line: Oral bioavailability in Sprague-Dawley rat at 5 mg/kg, po. It is filed as ADME, organism-based. The following applies: in vivo. The essentials: as §1
The target in series [7] is Cytochrome P450 3A4 (Homo sapiens, UniProt P08684). The series can be described thus: Inhibition of CYP3A4. It is filed as ADME.
Chain of Cytochrome P450 3A4 (P08684 whole entry): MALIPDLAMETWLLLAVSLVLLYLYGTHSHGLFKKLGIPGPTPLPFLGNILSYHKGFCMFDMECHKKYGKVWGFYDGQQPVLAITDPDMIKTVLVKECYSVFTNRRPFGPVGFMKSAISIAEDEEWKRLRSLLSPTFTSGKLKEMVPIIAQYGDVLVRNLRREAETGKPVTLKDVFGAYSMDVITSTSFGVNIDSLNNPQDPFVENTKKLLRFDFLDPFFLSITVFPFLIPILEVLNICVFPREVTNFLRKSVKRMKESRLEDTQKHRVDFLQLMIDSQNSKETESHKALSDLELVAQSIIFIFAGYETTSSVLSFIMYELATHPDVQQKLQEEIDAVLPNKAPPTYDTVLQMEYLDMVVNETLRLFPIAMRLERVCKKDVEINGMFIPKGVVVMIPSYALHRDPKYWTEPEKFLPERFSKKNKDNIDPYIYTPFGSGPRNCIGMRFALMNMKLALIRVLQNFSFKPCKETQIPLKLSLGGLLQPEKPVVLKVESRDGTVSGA
Series [8] deals with Rattus norvegicus. Briefly: AUC in Sprague-Dawley rat at 5 mg/kg, po. The following applies: in vivo. It is filed as ADME, organism-based, Plasma. Set-up: dose 5 mg/kg, route oral. In a few lines:
as §1

Series [9] addresses Cytochrome P450 2D6 (Homo sapiens, UniProt P10635). The series can be described thus: Inhibition of CYP2D6. It is filed as ADME.
Series [10] is described as follows: Half life in Sprague-Dawley rat at 5 mg/kg, po. Set-up: dose 5 mg/kg, route oral. It is filed as ADME, organism-based. As to conditions: in vivo. In a few lines:
as §1

A short description of series [11]: Cmax in Sprague-Dawley rat at 5 mg/kg, po. It is filed as ADME, organism-based. Set-up: dose 5 mg/kg, route oral. As to conditions: in vivo. The essentials:
as §1

The target of series [12] is Dipeptidyl peptidase 9 (Homo sapiens, UniProt Q86TI2). The series can be described thus: Inhibition of human DPP9.
Chain of Dipeptidyl peptidase 9 (Q86TI2 whole entry): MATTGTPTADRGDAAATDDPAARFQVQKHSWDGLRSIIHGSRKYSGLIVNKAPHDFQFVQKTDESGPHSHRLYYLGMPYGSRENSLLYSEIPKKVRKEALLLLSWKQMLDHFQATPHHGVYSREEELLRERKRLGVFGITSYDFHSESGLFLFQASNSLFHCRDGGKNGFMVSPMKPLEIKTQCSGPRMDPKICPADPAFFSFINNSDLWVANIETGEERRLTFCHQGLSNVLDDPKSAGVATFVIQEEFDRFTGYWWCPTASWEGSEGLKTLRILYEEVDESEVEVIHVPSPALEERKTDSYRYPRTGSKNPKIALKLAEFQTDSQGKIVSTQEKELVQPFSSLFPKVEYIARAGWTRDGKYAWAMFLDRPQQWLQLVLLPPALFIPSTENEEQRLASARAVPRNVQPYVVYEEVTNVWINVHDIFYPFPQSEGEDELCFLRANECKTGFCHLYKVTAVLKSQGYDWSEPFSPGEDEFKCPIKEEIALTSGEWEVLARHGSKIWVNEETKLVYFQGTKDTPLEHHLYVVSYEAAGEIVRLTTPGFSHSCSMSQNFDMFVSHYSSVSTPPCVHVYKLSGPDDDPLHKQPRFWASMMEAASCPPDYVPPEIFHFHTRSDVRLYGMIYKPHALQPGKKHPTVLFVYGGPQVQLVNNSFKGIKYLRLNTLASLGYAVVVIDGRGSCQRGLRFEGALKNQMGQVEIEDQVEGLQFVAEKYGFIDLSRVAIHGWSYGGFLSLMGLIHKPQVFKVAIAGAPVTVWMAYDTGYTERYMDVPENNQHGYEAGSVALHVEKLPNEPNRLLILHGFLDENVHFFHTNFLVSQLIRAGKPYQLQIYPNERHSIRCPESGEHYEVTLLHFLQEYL
A short description of series [13]: Half life in rat liver microsome. It is filed as ADME. The following applies: liver microsomes. In a few lines: as §2
A general note: Microsomes from liver hold many membrane-bound enzymes, among them those of drug oxidation.

The target of series [14] is Dipeptidyl peptidase 8 (Homo sapiens, UniProt Q6V1X1). Briefly: Inhibition of human DPP8.
Chain of Dipeptidyl peptidase 8 (Q6V1X1 whole entry): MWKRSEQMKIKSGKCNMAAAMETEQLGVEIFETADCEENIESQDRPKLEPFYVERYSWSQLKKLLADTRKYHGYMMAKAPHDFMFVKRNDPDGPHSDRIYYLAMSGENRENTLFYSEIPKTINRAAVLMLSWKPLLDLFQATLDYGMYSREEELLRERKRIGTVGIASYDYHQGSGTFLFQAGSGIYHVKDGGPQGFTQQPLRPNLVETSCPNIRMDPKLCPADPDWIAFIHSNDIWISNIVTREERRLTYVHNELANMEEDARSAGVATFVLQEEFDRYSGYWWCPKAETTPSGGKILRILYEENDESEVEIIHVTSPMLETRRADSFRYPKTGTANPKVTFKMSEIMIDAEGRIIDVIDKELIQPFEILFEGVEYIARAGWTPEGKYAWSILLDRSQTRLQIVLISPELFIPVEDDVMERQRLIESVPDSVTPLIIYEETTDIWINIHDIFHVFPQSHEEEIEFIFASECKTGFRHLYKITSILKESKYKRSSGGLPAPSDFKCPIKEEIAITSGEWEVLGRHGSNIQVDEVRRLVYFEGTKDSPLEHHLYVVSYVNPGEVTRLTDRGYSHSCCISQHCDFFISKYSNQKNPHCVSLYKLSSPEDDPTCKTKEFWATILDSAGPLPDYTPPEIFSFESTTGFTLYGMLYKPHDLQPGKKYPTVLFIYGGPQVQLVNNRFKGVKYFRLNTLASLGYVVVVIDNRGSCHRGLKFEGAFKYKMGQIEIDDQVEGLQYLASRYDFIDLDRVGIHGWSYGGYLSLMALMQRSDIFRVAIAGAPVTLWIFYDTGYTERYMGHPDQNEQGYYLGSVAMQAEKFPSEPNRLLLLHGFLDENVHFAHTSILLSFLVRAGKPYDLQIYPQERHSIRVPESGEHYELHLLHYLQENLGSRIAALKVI
Series [15] deals with T3, Dipeptidyl peptidase 4 (Homo sapiens, UniProt P27487). Briefly: Inhibition of human DPP4 by tight binding assay.
T3 sequence (P27487 whole entry): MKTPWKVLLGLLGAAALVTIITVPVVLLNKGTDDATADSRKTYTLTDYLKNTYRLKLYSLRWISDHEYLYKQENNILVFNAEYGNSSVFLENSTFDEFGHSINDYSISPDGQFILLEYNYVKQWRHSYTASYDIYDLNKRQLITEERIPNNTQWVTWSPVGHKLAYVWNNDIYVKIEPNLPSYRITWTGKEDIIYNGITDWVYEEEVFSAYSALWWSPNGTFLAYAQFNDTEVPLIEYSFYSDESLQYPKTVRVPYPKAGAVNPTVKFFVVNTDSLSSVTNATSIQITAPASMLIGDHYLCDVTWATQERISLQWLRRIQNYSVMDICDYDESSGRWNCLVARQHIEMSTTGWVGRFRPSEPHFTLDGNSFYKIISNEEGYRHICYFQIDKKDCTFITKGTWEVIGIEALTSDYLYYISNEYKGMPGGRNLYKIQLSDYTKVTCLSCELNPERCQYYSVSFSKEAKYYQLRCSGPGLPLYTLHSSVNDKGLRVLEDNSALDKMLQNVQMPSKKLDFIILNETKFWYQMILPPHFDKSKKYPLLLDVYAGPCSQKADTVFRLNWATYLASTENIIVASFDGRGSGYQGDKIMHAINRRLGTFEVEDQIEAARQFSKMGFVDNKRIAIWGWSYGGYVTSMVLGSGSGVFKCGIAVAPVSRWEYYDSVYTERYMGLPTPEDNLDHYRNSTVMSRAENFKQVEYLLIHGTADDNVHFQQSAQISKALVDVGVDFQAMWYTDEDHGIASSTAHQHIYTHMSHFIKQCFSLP
Series [16] concerns the target T3, Dipeptidyl peptidase 4. The series can be described thus: Inhibition of human DPP4 in presence of rat plasma protein. It is filed as cell-free.
For series [17], the target named is Cytochrome P450 2C9 (Homo sapiens, UniProt P11712). The series can be described thus: Inhibition of CYP2C9. It is filed as ADME.
Chain of Cytochrome P450 2C9 (P11712 whole entry): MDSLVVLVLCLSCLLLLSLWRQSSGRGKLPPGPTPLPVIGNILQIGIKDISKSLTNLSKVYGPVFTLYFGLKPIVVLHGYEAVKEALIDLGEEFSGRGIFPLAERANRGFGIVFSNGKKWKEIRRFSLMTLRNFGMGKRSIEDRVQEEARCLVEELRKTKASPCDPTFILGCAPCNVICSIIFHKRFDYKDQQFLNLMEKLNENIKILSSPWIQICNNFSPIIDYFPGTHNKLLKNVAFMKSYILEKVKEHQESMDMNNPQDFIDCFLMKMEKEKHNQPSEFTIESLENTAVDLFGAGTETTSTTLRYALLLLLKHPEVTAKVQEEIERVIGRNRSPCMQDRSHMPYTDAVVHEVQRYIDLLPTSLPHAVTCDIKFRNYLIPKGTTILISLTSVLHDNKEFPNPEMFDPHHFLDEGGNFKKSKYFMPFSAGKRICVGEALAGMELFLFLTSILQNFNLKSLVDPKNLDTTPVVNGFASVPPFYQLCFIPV

Each structure is given as a SMILES string.

Chain of Cytochrome P450 2D6 (P10635 whole entry): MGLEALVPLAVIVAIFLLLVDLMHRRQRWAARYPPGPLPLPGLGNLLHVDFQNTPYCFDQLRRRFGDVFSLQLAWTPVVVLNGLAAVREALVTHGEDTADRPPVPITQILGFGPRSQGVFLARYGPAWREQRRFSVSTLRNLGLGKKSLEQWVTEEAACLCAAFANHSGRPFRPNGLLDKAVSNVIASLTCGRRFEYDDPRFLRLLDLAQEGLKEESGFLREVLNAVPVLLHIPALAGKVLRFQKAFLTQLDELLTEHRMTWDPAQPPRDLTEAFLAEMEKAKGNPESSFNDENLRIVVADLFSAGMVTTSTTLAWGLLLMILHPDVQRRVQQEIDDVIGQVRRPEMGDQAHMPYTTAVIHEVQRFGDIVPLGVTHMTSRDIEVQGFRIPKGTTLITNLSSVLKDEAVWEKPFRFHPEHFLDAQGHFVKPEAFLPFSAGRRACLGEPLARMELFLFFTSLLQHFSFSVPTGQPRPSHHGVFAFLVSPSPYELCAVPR

What is called Ki is the equilibrium dissociation constant of an inhibitor or competing ligand from its target. What is called CL/F is clearance divided by bioavailability, as obtained after extravascular dosing. As a reminder, the half-life is how long it takes for the measured level to halve. Read a high half-life as slow loss. The term IC50 denotes the point on the concentration scale where inhibition reaches its midpoint. Usually AUC stands for the area under the concentration-time curve, a measure of exposure. Read a low AUC as less exposure. The term Cmax denotes the highest concentration seen after dosing. With `NC1CN(c2cc(-c3cccc(C(=O)O)c3)ncn2)CC1c1cc(F)c(F)cc1F` (centres undefined), the Ki is above 30 µM in [1], above 30 µM in series [4], above 3 µM in [12] and above 3 µM in series [14]. The compound also had an apparent clearance (CL/F) in series [2] of 18.3 mL/min/kg. Also, the Vdss in series [3] amounted to 1.78 L/kg. The figures for the half-life in series [5], in [10] and in series [13] were above 180 min, 408 min and above 180 min, respectively. Also, the bioavailability in series [6] stood at 18%. The concentration for half-maximal inhibition (IC50) in series [7] was above 10 µM; in series [9], above 10000 nM. The exposure (AUC) in series [8] is 652 ng·h/mL. In [11], this compound displayed a maximum concentration (Cmax) of 176 ng/mL.
Regarding `NC1CN(c2cc(-c3ccc(C(=O)O)cc3)ncn2)CC1c1cc(F)c(F)cc1F` (centres undefined), the half-life in series [5] and in series [13] was above 180 min in each case.
As to `CN(C)C(=O)c1cccc(-c2cc(N3CC(N)C(c4cc(F)c(F)cc4F)C3)ncn2)c1` (centres undefined), in [2], the CL/F was 12.2 mL/min/kg. The Vdss in series [3] was found to be 1.77 L/kg. In addition, the half-life in series [5] is above 180 min; in series [10], 210 min; in series [13] it was above 180 min. For the same compound, the bioavailability in series [6] turned out to be 42%. The compound further returned an AUC in series [8] of 3140 ng·h/mL. The peak level in series [11] (Cmax) was 1270 ng/mL.
Regarding `NC1CN(c2cc(-c3cccc(S(=O)(=O)N4CCOCC4)c3)ncn2)CC1c1cc(F)c(F)cc1F` (centres undefined), the inhibition constant (Ki) in series [1] was above 30 µM; in series [4] it was above 30 µM; in series [15], 3.2 nM; in series [16], 1.7 nM. Also, the apparent clearance (CL/F) in [2] is 34.8 mL/min/kg. Further, the Vdss in series [3] was 1.84 L/kg. Besides, the half-life is above 180 min in [5], 66 min in series [10] and above 180 min in series [13]. The bioavailability in series [6] came out at 21%. Also, the IC50 in series [7] is above 10 µM; in series [9], above 10000 nM; in series [17], above 10 µM. In series [8], this compound returned an area under the curve (AUC) of 515 ng·h/mL. This compound displayed a Cmax in series [11] of 347 ng/mL.
Take `CS(=O)(=O)c1cc(F)cc(-c2cc(N3CC(N)C(c4cc(F)c(F)cc4F)C3)ncn2)c1` (centres undefined): the half-life in series [5] and in series [13] was above 180 min each time.
Consider `NC1CN(c2cc(-c3ccccc3)ncn2)CC1c1cc(F)c(F)cc1F` (centres undefined), for which the half-life in series [5] and in series [13] was above 180 min in each case.
For the compound `NC1CN(Cc2ccccc2)CC1c1ccc(Cl)cc1Cl` (centres undefined), the half-life in series [5] and in series [13] was above 180 min each time.
As for `CS(=O)(=O)c1cccc(-c2cc(N3CC(N)C(c4cc(F)c(F)cc4F)C3)ncn2)c1` (centres undefined), the inhibition constant Ki in [1] and in [4] was above 30 µM throughout. The CL/F in series [2] is 4.33 mL/min/kg. Further, in [3], the Vdss was found to be 1.44 L/kg. In addition, the half-life was above 180 min in [5], 228 min in [10] and above 180 min in series [13]. The bioavailability in [6] turned out to be 110%. Moreover, the area under the curve (AUC) in [8] came out at 22000 ng·h/mL. The same compound gave a Cmax in series [11] of 1810 ng/mL.
Consider `Cl.NC1CN(c2cc(-c3ccsc3)ncn2)CC1c1cc(F)c(F)cc1F` (centres undefined), for which the half-life in [5] and in series [13] was above 180 min throughout. The same compound returned an IC50 in [9] of 1100 nM.
Consider `NC1CN(c2ccccn2)CC1c1ccc(Cl)cc1Cl` (racemic), for which the half-life in [5] and in series [13] was above 180 min in each case.
Regarding `NC1CN(c2ncccn2)CC1c1ccc(Cl)cc1Cl` (racemic), the half-life in series [5] and in series [13] was above 180 min each time.
As to `COc1ccc(-c2cnc(N3CC(N)C(c4ccc(Cl)cc4Cl)C3)nc2)cc1` (racemic), the half-life in series [5] and in [13] was above 180 min in each case.
As for `Cc1ccc(S(=O)(=O)N2CC(N)C(c3ccc(Cl)cc3Cl)C2)cc1` (racemic), the half-life in [5] and in series [13] was above 180 min each time.
`NC1CN(C(=O)NCc2cccc(F)c2)CC1c1ccc(Cl)cc1Cl` (racemic): the half-life in [5] and in [13] was above 180 min in each case.
`COc1cccc(CN(C)C(=O)N2CC(N)C(c3ccc(Cl)cc3Cl)C2)c1` (racemic): the half-life in series [5] and in [13] was above 180 min in each case.
In the case of `NC1CN(c2cc(-c3ccsc3)ncn2)CC1c1cc(F)c(F)cc1Cl` (racemic), the half-life in series [5] and in series [13] was above 180 min throughout.
On to `NC1CN(c2nccc(-c3ccsc3)n2)CC1c1ccc(Cl)cc1Cl` (racemic), for which the half-life in series [5] and in [13] was above 180 min each time.
Take `NC1CN(c2ccnc(-c3ccsc3)n2)CC1c1ccc(Cl)cc1Cl` (racemic): the half-life in series [5] and in series [13] was above 180 min each time.
On to `NC1CN(c2cc(-c3ccsc3)ncn2)CC1c1ccc(F)cc1Cl` (racemic), for which the half-life in series [5] and in series [13] was above 180 min each time.
Take `CCOC(=O)N1CC(N)C(c2ccc(Cl)cc2Cl)C1` (racemic): the half-life in series [5] and in [13] was above 180 min in each case.
Consider `Cc1cccc(COC(=O)N2CC(N)C(c3ccc(Cl)cc3Cl)C2)n1` (racemic), for which the half-life in series [5] and in series [13] was above 180 min in each case.
For the compound `NC1CN(c2nccc(-c3ccccc3)n2)CC1c1ccc(Cl)cc1Cl` (racemic), the half-life in series [5] and in [13] was above 180 min throughout.
In the case of `NC1CN(c2cc(-c3ccsc3)ncn2)CC1c1ccc(Cl)cc1Cl` (racemic), the half-life in [5] and in series [13] was above 180 min each time.
Take `NC1CN(c2cc(-c3ccsc3)ncn2)CC1c1cc(F)c(F)cc1F` (racemic): the half-life in series [5] and in series [13] was above 180 min in each case. Moreover, the IC50 in series [7] was above 10 µM; in [9], 98 nM; in [17], above 10 µM.
As to `CC(=O)N1CC(N)C(c2ccc(Cl)cc2Cl)C1` (racemic), the half-life in series [5] and in [13] was above 180 min in each case.
Take `CCNC(=O)N1CC(N)C(c2ccc(Cl)cc2Cl)C1` (racemic): the half-life in series [5] and in [13] was above 180 min each time.
Turning to `CCN(C)C(=O)N1CC(N)C(c2ccc(Cl)cc2Cl)C1` (racemic), the half-life in series [5] and in series [13] was above 180 min each time.
As for `NC1CN(c2ccccc2)CC1c1ccc(Cl)cc1Cl` (racemic), the half-life in series [5] and in series [13] was above 180 min throughout.
